Results from ChEMBL document CHEMBL5678805, “Intermittent administration of MEK inhibitor GDC-0973 plus PI3K inhibitor GDC-0941 triggers robust apoptosis and tumor growth inhibition” (Cancer Res, 2012).
The source made the active and inactive calls. No cut-off for these calls is given here.

How the values were obtained:
[1] = target: Ribosomal protein S6 kinase beta-1 (Homo sapiens, UniProt P23443); assay: Inhibition of p70S6K (unknown origin)
A375.X1 = assay: Antitumor activity against human A375.X1 cells xenografted in po dosed mouse assessed as reduction in ERK phosphorylation administered for 3 days and measured at 2 to 24 hrs by Western blot analysis; type: functional, organism-based; settings: dose 1-10 mg/kg, time 74-96 hrs
How it was run: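 A375.X1 xenograft mice were dosed orally at 1, 3, 5 or 10 mg/kg once daily for 3 days. Tumors were collected 2, 8 and 24 h after the last dose, pulverized frozen and resolved by 4–12% SDS-PAGE. p-ERK1/2 and t-ERK1/2 were measured by Western blot and quantified by band intensity, relative to vehicle-treated mice (0 h).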

[2] = target: Glycogen synthase kinase-3 beta (Homo sapiens, UniProt P49841); assay: Inhibition of GSK3beta (unknown origin)
NCI-H441 = assay: Antitumor activity against human NCI-H441 cells harboring KRAS G12V/TP53 R158L/MET high mutant xenografted in mouse assessed as tumor growth inhibition at 5 mg/kg, po; type: functional; settings: read-out: TGI
How it was run: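 Human tumor xenografts in mice were dosed orally at the indicated mg/kg. Tumor volume was measured with calipers as (L×W×W)/2. %TGI = 100 × [1 − (AUC treatment/d)/(AUC vehicle/d)], using the area under the fitted tumor-growth curve per day for each dose group relative to vehicle.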

[3] = target: Proto-oncogene tyrosine-protein kinase Src (Homo sapiens, UniProt P12931); assay: Inhibition of SRC (unknown origin)
NCI-H2122 [4] = assay: Antitumor activity against human NCI-H2122 cells xenografted in mouse assessed as reduction in ERK phosphorylation at 1 to 10 mg/kg, po administered for 3 days and measured at 8 hrs by Western blot analysis; type: functional; parameters: scale not given: the % may be the effect or the level left; settings: time 80 hrs
How it was run: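 NCI-H2122 xenograft mice received 3 daily oral doses of 1, 3, 5 or 10 mg/kg. Tumors were collected 2, 8 and 24 h after the last dose, pulverized on dry ice and lysed. Lysates were run on 4–12% SDS-PAGE and transferred to nitrocellulose. p-ERK1/2 and t-ERK1/2 bands were quantified on an Odyssey imager and expressed relative to vehicle-treated mice (0 h).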

[5] = Antitumor activity against human A375.X1 cells harboring BRAF V600E/CDKN2A E61 mutant xenografted in mouse assessed as tumor growth inhibition at 10 mg/kg, po; type: functional; settings: A375.X1, read-out: TGI
How it was run: (§1)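 Single-agent dose ranging in human tumor xenograft mice at 2.5, 5 or 10 mg/kg oral. Tumor volume was measured by caliper as (L×W×W)/2. %TGI = 100×[1 − AUC(treatment/d)/AUC(vehicle/d)] from the fitted growth curve per dose group, relative to vehicle.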

NCI-H2122 [6] = assay: Antitumor activity against human NCI-H2122 cells xenografted in mouse assessed as tumor growth inhibition at 5 mg/kg, po administered once a day for 21 days; type: functional; settings: NCI-H2122, 504 h, read-out: TGI, time 21 day
How it was run: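 Mice bearing NCI-H2122 xenografts were given MEK inhibitor, PI3K inhibitor, or both, orally once daily for 21 consecutive days at the doses labeled. Caliper tumor volumes were calculated as (L×W×W)/2. %TGI was derived from the AUC of the fitted growth curve per day relative to vehicle.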

[7] = target: Mitogen-activated protein kinase kinase kinase 9 (Homo sapiens, UniProt P80192); assay: Inhibition of MLK1 (unknown origin)
[8] = target: Serine/threonine-protein kinase Chk2 (Homo sapiens, UniProt O96017); assay: Inhibition of CHK2 (unknown origin)
[9] = target: Platelet-derived growth factor receptor beta (Homo sapiens, UniProt P09619); assay: Inhibition of PDGFR beta (unknown origin)
[10] = target: RAC-alpha serine/threonine-protein kinase (Homo sapiens, UniProt P31749); assay: Inhibition of Akt1 (unknown origin)
A549 = assay: Antitumor activity against human A549 cells harboring KRAS G12S/LKB1Q37/SMARCA4 Q729/CDKN2A mutant xenografted in mouse assessed as tumor growth inhibition at 5 mg/kg, po; type: functional; settings: read-out: TGI; how it was run: as §1
[11] = target: MAP kinase-activated protein kinase 2 (Homo sapiens, UniProt P49137); assay: Inhibition of MAPKAP2 (unknown origin)
Insulin receptor = Insulin receptor (Homo sapiens, UniProt P06213); assay: Inhibition of insulin receptor (unknown origin)
[12] = target: Death-associated protein kinase 1 (Homo sapiens, UniProt P53355); assay: Inhibition of DAPK1 (unknown origin)
[13] = target: Mitogen-activated protein kinase 14 (Homo sapiens, UniProt Q16539); assay: Inhibition of p38alpha (unknown origin)
[14] = Antitumor activity against human A2058-X1 cells harboring BRAF V600E/PTEN L112Q/V175/TP53 V274F mutant xenografted in mouse assessed as tumor growth inhibition at 2.5 mg/kg, po; type: functional; settings: A2058-X1, read-out: TGI; how it was run: as §1
SK-MEL-28 = assay: Antiproliferative activity against human SK-MEL-28 cells assessed reduction in cell viability incubated for 4 days in presence of 4-(2-(1H-indazol-4-yl)-6-((4-(methylsulfonyl)piperazin-1-yl)methyl)thieno[3,2-d]pyrimidin-4-yl)morpholine by celltiter-glo assay; type: functional; settings: time 4 day
How it was run: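 4-day CellTiter-Glo viability read-out on melanoma lines, cells exposed to increasing concentrations of each inhibitor alone and in combination.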

DLD-1 [15] = assay: Antitumor activity against human DLD-1 cells xenografted in mouse assessed as tumor growth inhibition at 15 mg/kg, po administered once a day for 21 days; type: functional; settings: DLD-1, 504 h, time 21 day, read-out: TGI
How it was run: (§2)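 Human tumor xenografts in mice. Drugs given orally, as single agents or combined with the PI3K inhibitor. Schedules were daily (QD) or every third day (Q3D) over 21 days. Tumor volume was measured by caliper as (L×W×W)/2. %TGI = 100×[1 − AUC(treatment/d)/AUC(vehicle/d)] from fitted growth curves, with group means. Tumor lysates were immunoblotted for pS6.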

Casein kinase I = assay: Inhibition of CK1 (unknown origin); type: protein assay, Homo sapiens
DLD-1 [16] = assay: Antitumor activity against human DLD-1 cells xenografted in mouse assessed as tumor growth inhibition at 3 mg/kg, po administered once a day for 21 days; type: functional; settings: DLD-1, 504 h, time 21 day, read-out: TGI; how it was run: as §2
[17] = target: Tyrosine-protein kinase ZAP-70 (Homo sapiens, UniProt P43403); assay: Inhibition of ZAP70 (unknown origin)
A-375 = assay: Antitumor activity against human A-375 cells harboring BRAF V600E/CDKN2A E61 mutant xenografted in mouse assessed as tumor growth inhibition at 5 mg/kg, po; type: functional; settings: A-375, read-out: TGI
How it was run: (§3)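 Mice carrying human tumor xenografts dosed orally once daily for 21 consecutive days. Tumor volume measured by calipers as (L×W×W)/2. %TGI = 100×[1 − AUC(treatment/day)/AUC(vehicle/day)], using the area under the fitted growth curve relative to vehicle.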

A2058 [18] = assay: Antitumor activity against human A2058 cells harboring BRAF V600E/PTEN L112Q/V175/TP53 V274F mutant xenografted in mouse assessed as tumor growth inhibition at 10 mg/kg, po; type: functional; settings: read-out: TGI; how it was run: as §3
A2058 [19] = assay: Antitumor activity against human A2058 cells harboring BRAF V600E/PTEN deletion mutant xenografted in mouse assessed as increase in Bim level at 15 mg/kg, po administered every third day for 21 days and measured after 72 hrs post dose in presence of 4-(2-(1H-indazol-4-yl)-6-((4-(methylsulfonyl)piperazin-1-yl)methyl)thieno[3,2-d]pyrimidin-4-yl)morpholine by Western blot analysis; type: functional, organism-based; settings: time 576.0 hrs

Chain of Insulin receptor (P06213 28-758 limits assumed): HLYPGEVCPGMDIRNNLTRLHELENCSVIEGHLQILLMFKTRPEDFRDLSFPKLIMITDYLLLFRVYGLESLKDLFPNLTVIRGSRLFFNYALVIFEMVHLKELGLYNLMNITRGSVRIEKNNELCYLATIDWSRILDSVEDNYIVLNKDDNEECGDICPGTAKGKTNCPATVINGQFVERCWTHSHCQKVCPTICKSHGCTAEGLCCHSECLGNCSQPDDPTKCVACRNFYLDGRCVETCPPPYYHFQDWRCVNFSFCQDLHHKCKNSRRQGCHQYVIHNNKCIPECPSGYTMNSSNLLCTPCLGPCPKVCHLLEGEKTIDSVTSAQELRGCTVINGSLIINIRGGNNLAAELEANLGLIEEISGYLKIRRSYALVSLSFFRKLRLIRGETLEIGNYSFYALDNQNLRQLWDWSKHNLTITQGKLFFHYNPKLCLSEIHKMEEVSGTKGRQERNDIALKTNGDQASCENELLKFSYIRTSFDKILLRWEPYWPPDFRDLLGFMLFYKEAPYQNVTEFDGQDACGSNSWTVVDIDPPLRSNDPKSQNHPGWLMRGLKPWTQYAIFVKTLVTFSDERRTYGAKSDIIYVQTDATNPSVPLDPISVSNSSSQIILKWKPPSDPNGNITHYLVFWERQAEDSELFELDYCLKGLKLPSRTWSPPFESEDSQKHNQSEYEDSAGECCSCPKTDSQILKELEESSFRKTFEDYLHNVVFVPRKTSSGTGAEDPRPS
Chain of Insulin receptor (P06213 763-1382 limits assumed): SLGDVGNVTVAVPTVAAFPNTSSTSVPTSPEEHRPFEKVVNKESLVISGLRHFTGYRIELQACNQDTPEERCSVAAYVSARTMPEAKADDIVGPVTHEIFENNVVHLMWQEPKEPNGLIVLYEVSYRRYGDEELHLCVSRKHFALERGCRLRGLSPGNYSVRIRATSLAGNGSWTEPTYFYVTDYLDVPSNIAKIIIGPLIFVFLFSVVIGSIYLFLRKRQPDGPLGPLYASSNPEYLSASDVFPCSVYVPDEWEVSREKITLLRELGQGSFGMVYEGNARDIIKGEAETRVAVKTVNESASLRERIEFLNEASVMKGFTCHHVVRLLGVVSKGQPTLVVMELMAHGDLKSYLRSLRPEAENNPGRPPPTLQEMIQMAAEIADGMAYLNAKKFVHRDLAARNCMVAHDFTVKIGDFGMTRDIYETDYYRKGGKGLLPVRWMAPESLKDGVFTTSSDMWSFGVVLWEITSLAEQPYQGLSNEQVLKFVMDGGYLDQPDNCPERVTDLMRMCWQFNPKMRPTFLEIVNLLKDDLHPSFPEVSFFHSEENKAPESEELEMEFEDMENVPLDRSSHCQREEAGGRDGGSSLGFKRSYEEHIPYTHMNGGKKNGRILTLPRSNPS
Chain of Glycogen synthase kinase-3 beta (P49841 whole entry): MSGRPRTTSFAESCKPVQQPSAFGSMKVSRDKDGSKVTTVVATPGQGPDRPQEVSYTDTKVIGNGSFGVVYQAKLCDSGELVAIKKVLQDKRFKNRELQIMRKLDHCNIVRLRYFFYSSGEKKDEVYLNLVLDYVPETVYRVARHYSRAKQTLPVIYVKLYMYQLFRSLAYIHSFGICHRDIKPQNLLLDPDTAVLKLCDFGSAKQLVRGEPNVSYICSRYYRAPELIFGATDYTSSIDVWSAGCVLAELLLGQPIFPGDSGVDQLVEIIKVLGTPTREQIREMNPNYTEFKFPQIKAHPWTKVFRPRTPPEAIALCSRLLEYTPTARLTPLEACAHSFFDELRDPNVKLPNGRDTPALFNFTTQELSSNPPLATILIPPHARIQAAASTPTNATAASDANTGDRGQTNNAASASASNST
Chain of Serine/threonine-protein kinase Chk2 (O96017 whole entry): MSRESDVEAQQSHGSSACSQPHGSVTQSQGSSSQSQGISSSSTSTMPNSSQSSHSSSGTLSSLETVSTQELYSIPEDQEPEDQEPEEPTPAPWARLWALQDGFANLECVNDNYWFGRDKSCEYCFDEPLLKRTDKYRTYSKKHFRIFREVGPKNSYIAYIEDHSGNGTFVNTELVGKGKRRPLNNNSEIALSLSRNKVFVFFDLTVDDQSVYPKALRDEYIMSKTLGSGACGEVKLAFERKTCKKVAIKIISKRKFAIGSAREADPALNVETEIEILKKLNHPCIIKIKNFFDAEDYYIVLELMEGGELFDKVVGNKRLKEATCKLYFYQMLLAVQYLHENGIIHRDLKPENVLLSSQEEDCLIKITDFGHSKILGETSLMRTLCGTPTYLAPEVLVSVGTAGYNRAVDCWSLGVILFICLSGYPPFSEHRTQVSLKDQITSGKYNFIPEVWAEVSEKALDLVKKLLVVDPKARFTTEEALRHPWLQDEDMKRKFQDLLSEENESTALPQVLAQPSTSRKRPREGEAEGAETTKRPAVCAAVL
Chain of Proto-oncogene tyrosine-protein kinase Src (P12931 2-536 limits assumed): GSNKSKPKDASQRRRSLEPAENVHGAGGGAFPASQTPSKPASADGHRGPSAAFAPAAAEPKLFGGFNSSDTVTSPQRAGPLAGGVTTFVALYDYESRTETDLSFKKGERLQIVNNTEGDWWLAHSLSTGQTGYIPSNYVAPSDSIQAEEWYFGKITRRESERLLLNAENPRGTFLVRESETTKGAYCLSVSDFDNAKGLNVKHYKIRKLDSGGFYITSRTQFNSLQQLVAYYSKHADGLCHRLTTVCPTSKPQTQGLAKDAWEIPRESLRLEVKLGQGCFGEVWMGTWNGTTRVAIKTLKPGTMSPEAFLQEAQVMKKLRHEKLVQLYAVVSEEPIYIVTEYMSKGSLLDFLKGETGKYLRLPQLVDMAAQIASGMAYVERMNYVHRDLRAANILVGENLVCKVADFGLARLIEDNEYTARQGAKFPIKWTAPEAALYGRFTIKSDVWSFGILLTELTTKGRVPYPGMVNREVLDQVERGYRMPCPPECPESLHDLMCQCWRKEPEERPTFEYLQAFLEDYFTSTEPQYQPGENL
Chain of Mitogen-activated protein kinase 14 (Q16539 whole entry): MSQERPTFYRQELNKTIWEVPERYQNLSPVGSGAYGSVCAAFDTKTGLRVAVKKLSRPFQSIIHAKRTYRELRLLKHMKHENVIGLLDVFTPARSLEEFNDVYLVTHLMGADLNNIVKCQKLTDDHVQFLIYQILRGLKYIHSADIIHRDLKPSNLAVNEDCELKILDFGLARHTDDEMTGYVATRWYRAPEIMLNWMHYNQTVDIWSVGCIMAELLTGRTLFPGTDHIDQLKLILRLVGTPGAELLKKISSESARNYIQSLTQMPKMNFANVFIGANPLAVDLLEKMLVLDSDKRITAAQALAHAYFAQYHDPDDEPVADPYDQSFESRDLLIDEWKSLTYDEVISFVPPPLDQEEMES
Chain of Death-associated protein kinase 1 (P53355 whole entry): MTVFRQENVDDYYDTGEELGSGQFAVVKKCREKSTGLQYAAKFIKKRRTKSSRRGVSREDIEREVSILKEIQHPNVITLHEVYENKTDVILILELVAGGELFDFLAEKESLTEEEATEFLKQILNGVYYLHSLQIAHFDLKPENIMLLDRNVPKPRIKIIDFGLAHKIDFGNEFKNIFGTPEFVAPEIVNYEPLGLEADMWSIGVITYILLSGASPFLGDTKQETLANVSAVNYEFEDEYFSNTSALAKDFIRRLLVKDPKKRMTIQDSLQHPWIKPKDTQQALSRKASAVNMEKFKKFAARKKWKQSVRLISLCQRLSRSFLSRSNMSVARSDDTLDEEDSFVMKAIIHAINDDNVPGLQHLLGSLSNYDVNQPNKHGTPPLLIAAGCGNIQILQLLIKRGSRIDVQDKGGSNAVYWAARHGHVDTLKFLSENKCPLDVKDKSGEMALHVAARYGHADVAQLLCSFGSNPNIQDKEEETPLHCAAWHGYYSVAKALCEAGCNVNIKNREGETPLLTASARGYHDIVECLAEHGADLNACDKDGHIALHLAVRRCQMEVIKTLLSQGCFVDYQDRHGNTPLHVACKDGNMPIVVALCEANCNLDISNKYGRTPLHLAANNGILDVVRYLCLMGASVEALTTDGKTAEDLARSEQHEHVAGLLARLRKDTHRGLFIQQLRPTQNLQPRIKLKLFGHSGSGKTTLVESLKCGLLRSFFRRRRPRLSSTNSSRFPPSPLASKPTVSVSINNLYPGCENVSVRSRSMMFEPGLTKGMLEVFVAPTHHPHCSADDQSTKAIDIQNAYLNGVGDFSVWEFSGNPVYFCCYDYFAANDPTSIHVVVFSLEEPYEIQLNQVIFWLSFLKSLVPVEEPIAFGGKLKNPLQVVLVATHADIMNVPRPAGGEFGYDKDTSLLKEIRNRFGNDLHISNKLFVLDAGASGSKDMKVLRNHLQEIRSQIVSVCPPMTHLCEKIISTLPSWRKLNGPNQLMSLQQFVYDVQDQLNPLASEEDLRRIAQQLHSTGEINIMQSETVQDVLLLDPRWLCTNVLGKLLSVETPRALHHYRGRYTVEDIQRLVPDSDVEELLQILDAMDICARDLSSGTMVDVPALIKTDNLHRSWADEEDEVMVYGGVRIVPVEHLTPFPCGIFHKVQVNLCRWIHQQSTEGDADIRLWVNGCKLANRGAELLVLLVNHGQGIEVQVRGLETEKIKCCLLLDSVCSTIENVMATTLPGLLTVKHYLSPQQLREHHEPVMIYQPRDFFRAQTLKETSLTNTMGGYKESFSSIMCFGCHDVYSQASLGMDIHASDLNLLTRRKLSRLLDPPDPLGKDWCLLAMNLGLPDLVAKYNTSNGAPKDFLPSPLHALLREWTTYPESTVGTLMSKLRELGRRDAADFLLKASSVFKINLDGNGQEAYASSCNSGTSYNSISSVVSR
Chain of MAP kinase-activated protein kinase 2 (P49137 whole entry): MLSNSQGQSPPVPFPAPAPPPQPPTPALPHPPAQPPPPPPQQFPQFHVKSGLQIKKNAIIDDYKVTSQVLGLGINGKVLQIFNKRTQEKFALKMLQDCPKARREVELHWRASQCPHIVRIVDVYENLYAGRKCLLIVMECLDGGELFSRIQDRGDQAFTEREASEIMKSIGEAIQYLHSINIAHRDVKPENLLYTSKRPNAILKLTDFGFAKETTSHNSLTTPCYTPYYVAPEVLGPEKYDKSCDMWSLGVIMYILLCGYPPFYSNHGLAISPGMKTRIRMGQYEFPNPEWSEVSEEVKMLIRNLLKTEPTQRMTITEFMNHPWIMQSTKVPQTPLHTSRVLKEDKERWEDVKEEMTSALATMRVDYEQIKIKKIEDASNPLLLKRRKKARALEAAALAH

SMILES: O=C(c1ccc(F)c(F)c1Nc1ccc(I)cc1F)N1CC(O)([C@@H]2CCCCN2)C1 [COBIMETINIB]
- IC50 [1]: > 10 µM
- Activity (A375.X1): Dose-Dependent Effect
- IC50 [2]: > 10 µM
- inhibition in vivo at 5 mg/kg (NCI-H441): 59%
- IC50 [3]: > 10 µM
- Activity (NCI-H2122 [4]): 83%
- inhibition in vivo at 10 mg/kg [5]: 104%
- inhibition in vivo at 5 mg/kg (NCI-H2122 [6]): 49%
- IC50 [7]: > 10 µM
- IC50 [8]: > 10 µM
- IC50 [9]: > 10 µM
- IC50 [10]: > 10 µM
- inhibition in vivo at 5 mg/kg (A549): 51.4%
- IC50 [11]: > 10 µM
- IC50 (Insulin receptor): > 10 µM
- IC50 [12]: > 10 µM
- IC50 [13]: > 10 µM
- inhibition in vivo at 2.5 mg/kg [14]: 36%
- Activity (SK-MEL-28): 60%
- inhibition in vivo at 15 mg/kg (DLD-1 [15]): 2%
- IC50 (Casein kinase I): > 10 µM
- inhibition in vivo at 3 mg/kg (DLD-1 [16]): 47%
- IC50 [17]: > 10 µM
- inhibition in vivo at 5 mg/kg (A-375): 120%
- inhibition in vivo at 10 mg/kg (A2058 [18]): 47.3%
- Activity (A2058 [19]): Active
